# Experimental data as given in BindingDB's records for doi:10.1016/j.bmcl.2008.10.125 (The University of Queensland, 2008).
# Molecular target: T1, Fe(3+)-Zn(2+) purple acid phosphatase (Phaseolus vulgaris, UniProt P80366)
# T1 sequence (P80366 whole entry): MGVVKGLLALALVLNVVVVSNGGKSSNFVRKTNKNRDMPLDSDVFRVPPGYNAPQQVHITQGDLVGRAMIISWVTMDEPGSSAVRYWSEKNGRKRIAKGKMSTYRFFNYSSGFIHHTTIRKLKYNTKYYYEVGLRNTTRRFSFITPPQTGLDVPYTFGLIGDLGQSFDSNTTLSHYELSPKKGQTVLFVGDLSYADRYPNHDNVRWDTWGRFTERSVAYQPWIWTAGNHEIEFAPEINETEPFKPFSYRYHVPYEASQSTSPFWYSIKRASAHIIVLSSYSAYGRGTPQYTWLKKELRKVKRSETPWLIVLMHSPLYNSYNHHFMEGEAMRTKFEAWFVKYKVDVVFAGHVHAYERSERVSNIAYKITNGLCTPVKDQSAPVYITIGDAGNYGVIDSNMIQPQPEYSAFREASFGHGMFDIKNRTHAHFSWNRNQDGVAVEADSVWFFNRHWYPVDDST
# Assay: Inhibition of red kidney bean PAP at pH 6.2
# In short: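 Each enzyme was run at its own pH optimum: red kidney bean PAP at pH 6.2 and pig PAP at pH 4.9. IC50 values were determined experimentally. Separate inhibition constants were derived for binding to the free enzyme and to the enzyme–substrate complex.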
row,SMILES,Ki
1,CCCCCCCCCCOC(c1cccc2ccccc12)P(=O)(O)O (racemic) [(+/-)-decyloxy(naphthalen-1-yl)methylphosphonic acid],4 µM
2,CCCCCCOC(c1cccc2ccccc12)P(=O)(O)O (racemic) [(+/-)-hexyloxy(naphthalen-1-yl)methylphosphonic acid],1470 µM
3,CCCCCCCCOC(c1cccc2ccccc12)P(=O)(O)O (racemic) [(+/-)-naphthalen-1-yl(octyloxy)methylphosphonic acid],50 µM
